Measurements from ChEMBL document CHEMBL5653631, “A Potent and Selective ULK1 Inhibitor Suppresses Autophagy and Sensitizes Cancer Cells to Nutrient Stress” (iScience, 2018).
Each block holds one compound with its values, some of them ahead of it.

Key:
[1] = target: Ephrin type-A receptor 4 (Homo sapiens) (UniProt P54764); test: Inhibition of human recombinant EphA4 at 500 nM in presence of ATP by radiometric assay relative to control
[2] = target: Serine/threonine-protein kinase mTOR (Homo sapiens) (UniProt P42345); test: Inhibition of human recombinant FRAP at 500 nM related to control ULK1
[3] = target: cAMP-dependent protein kinase catalytic subunit beta (Homo sapiens) (UniProt P22694); test: Inhibition of human recombinant PKACbeta at 500 nM related to control ULK1
[4] = target: Serine/threonine-protein kinase WNK2 (Homo sapiens) (UniProt Q9Y3S1); test: Inhibition of human recombinant Wnk2 at 500 nM related to control ULK1
[5] = target: Protein-tyrosine kinase 2-beta (Homo sapiens) (UniProt Q14289); test: Inhibition of human recombinant PYK2 at 500 nM in presence of ATP by radiometric assay relative to control
[6] = target: Serine/threonine-protein kinase mTOR (Homo sapiens) (UniProt P42345); test: Inhibition of human recombinant FRAP at 500 nM in presence of ATP by radiometric assay relative to control
[7] = target: Receptor tyrosine-protein kinase erbB-4 (Homo sapiens) (UniProt Q15303); test: Inhibition of human recombinant ErbB4 at 15 nM in presence of ATP by radiometric assay relative to control
[8] = target: T1, Beta-adrenergic receptor kinase 1 (Homo sapiens) (UniProt P25098); test: Inhibition of human recombinant BARK1 at 40 nM in presence of ATP by radiometric assay relative to control
T1 sequence (whole entry): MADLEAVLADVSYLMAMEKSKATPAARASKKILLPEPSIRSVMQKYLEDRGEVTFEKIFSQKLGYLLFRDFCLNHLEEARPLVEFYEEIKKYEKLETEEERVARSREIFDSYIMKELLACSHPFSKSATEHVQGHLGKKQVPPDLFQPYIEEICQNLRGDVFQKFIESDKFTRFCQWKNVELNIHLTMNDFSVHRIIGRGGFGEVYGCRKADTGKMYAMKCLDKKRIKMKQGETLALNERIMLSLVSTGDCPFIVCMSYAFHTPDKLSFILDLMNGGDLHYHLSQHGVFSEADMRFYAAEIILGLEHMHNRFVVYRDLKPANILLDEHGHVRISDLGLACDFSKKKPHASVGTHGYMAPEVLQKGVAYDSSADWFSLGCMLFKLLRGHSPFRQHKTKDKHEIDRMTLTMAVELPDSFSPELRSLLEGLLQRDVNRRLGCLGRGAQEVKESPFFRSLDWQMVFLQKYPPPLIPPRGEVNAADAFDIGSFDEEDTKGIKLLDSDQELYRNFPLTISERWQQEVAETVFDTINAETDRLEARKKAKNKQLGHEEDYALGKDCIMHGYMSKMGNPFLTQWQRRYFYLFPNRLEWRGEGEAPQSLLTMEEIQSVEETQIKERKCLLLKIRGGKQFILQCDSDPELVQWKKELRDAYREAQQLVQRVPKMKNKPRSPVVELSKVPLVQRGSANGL
Method in brief: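 Part of a radiometric in vitro activity panel of 327 recombinant human kinases. Each kinase was tested in duplicate at one inhibitor concentration. Activity remaining was expressed as a percentage of the vehicle control, and percent inhibition was taken as 100 minus that value.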

[9] = target: T2, Serine/threonine-protein kinase TAO1 (Homo sapiens) (UniProt Q7L7X3); test: Inhibition of human recombinant TAO1 at 40 nM related to control ULK1
T2 sequence (whole entry): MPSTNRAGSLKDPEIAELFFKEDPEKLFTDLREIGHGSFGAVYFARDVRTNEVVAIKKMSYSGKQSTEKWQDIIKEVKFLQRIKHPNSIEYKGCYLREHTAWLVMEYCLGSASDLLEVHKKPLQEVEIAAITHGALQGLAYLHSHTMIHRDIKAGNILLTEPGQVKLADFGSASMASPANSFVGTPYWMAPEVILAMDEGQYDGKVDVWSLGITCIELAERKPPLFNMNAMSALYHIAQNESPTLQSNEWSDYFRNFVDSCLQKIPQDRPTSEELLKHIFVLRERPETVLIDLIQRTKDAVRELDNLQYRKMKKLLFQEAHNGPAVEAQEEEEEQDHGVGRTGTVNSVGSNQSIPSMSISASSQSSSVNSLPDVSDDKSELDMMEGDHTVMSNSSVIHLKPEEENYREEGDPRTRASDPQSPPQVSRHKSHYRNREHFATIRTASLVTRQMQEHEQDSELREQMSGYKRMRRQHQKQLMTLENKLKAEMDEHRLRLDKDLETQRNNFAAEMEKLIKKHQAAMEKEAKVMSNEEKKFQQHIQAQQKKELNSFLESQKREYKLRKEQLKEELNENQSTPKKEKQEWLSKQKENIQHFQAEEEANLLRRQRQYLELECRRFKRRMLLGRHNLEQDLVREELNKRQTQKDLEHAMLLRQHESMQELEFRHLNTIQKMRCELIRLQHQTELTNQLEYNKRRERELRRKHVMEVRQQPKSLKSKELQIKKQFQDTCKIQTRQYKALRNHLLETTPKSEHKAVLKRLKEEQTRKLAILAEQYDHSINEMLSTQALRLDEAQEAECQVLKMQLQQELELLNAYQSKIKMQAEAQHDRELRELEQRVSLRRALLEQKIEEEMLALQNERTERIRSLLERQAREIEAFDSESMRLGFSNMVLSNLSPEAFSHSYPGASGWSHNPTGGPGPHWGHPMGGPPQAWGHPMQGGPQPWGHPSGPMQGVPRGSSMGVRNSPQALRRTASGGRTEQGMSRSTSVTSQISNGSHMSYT

[10] = target: Mitogen-activated protein kinase kinase kinase 10 (Homo sapiens) (UniProt Q02779); test: Inhibition of human recombinant MLK2 at 40 nM in presence of ATP by radiometric assay relative to control
[11] = target: T3, Tribbles homolog 2 (Homo sapiens) (UniProt Q92519); test: Inhibition of human recombinant Trb2 at 40 nM in presence of ATP by radiometric assay relative to control
T3 sequence (whole entry): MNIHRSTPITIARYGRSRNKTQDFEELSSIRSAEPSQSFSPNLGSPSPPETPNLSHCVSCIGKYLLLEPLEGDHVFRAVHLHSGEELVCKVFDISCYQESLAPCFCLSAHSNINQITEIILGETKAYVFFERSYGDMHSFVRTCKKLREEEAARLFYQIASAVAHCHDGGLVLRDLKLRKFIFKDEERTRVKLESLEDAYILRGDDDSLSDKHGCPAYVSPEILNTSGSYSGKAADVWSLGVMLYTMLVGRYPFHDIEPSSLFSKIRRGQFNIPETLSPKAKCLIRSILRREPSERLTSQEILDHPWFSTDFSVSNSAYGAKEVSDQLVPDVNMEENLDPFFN

Sequence of Receptor tyrosine-protein kinase erbB-4 (Homo sapiens) (Q15303 whole entry): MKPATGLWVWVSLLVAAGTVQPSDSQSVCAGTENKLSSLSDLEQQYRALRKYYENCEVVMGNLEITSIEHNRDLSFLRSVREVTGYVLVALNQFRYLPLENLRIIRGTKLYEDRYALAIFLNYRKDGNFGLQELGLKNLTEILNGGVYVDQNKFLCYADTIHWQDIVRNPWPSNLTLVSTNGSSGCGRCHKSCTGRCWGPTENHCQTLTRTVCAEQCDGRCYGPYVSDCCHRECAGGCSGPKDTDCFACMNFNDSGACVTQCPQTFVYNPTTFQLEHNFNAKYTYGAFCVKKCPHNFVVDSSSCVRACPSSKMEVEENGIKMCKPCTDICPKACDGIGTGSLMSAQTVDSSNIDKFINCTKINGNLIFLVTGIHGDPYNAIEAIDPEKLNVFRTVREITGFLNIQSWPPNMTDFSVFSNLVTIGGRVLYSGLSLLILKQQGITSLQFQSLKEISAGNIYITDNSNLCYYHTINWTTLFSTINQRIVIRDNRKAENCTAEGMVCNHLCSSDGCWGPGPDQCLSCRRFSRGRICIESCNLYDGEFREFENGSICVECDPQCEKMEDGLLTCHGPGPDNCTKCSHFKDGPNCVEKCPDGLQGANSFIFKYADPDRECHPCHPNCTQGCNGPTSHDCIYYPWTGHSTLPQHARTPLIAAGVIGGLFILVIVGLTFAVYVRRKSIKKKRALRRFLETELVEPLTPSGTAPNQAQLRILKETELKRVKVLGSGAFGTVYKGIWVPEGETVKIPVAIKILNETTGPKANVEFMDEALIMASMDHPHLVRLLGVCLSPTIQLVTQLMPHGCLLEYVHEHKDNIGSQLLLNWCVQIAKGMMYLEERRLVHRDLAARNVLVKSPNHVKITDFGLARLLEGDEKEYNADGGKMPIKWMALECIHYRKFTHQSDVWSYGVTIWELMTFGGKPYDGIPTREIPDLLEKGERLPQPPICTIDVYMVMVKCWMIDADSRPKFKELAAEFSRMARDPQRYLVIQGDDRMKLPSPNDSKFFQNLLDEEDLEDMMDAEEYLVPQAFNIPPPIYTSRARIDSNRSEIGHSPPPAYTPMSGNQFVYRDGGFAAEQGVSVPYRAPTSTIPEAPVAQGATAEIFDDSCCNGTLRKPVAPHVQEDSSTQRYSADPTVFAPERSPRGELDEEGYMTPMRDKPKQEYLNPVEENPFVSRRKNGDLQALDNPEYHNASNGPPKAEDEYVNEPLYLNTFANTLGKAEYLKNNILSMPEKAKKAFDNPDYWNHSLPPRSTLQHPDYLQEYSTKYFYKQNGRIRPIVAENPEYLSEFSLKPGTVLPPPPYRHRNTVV
Sequence of Protein-tyrosine kinase 2-beta (Homo sapiens) (Q14289 whole entry, looked up): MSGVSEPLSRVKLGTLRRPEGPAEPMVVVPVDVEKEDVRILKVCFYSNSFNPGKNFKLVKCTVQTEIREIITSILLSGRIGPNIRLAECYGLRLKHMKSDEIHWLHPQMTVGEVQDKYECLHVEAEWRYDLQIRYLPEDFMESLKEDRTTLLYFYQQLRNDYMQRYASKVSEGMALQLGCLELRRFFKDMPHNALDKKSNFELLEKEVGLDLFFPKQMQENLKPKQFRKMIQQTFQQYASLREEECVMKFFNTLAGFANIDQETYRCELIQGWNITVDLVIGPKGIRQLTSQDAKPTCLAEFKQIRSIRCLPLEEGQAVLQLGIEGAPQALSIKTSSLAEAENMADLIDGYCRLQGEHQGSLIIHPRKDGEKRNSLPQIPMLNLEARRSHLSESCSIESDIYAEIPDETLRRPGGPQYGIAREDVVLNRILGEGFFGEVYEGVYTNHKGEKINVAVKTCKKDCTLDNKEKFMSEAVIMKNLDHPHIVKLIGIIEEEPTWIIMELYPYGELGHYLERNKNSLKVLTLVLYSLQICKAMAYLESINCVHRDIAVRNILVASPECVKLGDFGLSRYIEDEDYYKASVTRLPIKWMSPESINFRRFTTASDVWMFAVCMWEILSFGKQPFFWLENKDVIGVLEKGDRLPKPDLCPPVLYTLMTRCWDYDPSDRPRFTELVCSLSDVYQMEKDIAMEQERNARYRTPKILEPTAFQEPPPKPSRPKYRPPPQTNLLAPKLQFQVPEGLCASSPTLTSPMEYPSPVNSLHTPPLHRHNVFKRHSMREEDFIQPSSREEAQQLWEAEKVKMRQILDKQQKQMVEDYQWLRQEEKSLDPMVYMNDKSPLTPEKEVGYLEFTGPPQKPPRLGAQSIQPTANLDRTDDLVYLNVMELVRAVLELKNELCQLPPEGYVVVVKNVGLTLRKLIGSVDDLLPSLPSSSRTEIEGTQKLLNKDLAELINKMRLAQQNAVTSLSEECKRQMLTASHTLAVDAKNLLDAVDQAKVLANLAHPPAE
Sequence of Ephrin type-A receptor 4 (Homo sapiens) (P54764 whole entry): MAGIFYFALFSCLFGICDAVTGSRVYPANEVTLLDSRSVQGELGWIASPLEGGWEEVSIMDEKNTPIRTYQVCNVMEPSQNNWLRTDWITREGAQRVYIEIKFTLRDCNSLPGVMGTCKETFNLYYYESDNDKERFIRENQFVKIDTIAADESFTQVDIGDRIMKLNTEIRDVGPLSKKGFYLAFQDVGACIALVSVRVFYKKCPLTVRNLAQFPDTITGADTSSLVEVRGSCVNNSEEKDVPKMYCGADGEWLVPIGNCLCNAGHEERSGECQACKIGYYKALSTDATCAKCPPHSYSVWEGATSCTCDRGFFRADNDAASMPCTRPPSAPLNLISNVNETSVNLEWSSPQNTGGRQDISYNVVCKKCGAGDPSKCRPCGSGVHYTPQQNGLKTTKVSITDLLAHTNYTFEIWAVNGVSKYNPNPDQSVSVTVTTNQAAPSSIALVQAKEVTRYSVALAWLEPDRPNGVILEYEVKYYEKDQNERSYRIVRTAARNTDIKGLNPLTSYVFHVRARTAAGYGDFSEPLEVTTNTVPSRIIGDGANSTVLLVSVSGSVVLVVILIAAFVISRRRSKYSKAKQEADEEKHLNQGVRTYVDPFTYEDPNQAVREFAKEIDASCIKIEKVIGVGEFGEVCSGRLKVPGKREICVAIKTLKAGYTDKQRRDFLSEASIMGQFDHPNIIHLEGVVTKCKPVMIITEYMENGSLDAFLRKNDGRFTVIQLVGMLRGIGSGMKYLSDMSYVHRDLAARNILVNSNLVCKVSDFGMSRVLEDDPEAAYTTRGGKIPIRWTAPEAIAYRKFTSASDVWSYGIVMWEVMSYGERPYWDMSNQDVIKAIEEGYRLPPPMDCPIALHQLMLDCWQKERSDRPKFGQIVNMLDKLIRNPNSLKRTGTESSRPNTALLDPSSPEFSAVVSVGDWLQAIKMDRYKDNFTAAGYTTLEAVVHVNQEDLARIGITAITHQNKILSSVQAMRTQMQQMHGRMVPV
Sequence of Mitogen-activated protein kinase kinase kinase 10 (Homo sapiens) (Q02779 whole entry, looked up): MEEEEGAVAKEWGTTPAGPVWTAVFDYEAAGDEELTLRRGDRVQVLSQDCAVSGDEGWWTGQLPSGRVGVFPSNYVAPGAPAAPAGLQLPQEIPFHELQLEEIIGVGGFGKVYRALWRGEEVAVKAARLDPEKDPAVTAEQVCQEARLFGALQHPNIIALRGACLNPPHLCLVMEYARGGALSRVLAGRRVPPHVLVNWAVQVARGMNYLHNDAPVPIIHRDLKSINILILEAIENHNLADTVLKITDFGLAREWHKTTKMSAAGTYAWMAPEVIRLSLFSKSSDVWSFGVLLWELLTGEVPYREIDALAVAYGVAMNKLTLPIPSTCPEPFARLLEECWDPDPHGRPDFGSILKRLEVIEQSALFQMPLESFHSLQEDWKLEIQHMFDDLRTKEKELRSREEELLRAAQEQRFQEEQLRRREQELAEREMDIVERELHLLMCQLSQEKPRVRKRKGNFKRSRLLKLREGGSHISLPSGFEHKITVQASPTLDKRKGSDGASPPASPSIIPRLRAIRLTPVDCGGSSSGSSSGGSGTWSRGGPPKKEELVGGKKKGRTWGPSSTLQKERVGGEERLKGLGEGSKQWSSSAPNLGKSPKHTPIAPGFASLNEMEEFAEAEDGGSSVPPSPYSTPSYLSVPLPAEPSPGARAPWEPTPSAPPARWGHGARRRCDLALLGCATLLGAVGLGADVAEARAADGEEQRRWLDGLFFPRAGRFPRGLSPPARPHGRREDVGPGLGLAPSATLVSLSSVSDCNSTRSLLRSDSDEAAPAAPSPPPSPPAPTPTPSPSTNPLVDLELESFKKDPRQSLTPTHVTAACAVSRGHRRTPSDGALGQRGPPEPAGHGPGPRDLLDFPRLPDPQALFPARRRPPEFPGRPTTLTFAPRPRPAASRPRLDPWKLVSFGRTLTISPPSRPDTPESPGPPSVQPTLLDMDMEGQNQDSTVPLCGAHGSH

inhibition [1]: 15% | fold change (FC) [2]: 0 | fold change (FC) [3]: 0 | fold change (FC) [4]: 0.01 | inhibition [5]: 53% | inhibition [6]: 0%
SMILES: CNC(=O)c1ccccc1Oc1nc(Nc2cc(OC)c(OC)c(OC)c2)ncc1Br

inhibition [7]: 0%
SMILES: CC(C)[C@H](NC(=O)c1cc(-c2cnn3cc(-c4ccc(OCCN5CCCCC5)cc4)cnc23)cs1)C(F)(F)F

inhibition [8]: 3% | fold change (FC) [9]: 0 | inhibition [10]: 0% | inhibition [11]: 34%
SMILES: O=C(N[C@@H](C1CC1)C(F)(F)F)c1cc(-c2cnn3cc(-c4ccc(F)cc4)cnc23)cs1
